pEC50, pIC50: −log10 of the molar value. Activity calls are given as the source filed them. The rule behind the calls is not given here.
Columns and labels:
Histone deacetylase 1 [1] = target: T1, Histone deacetylase 1 (Homo sapiens, UniProt Q13547); assay: Inhibition of full length recombinant human C-terminal FLAG/His-tagged HDAC1 expressed in baculovirus expression system using Boc-Lys(acetyl)-AMC as substrate preincubated for 1 hr followed by substrate addition measured after 2 hrs by fluorescence assay
T1 sequence (Q13547 whole entry): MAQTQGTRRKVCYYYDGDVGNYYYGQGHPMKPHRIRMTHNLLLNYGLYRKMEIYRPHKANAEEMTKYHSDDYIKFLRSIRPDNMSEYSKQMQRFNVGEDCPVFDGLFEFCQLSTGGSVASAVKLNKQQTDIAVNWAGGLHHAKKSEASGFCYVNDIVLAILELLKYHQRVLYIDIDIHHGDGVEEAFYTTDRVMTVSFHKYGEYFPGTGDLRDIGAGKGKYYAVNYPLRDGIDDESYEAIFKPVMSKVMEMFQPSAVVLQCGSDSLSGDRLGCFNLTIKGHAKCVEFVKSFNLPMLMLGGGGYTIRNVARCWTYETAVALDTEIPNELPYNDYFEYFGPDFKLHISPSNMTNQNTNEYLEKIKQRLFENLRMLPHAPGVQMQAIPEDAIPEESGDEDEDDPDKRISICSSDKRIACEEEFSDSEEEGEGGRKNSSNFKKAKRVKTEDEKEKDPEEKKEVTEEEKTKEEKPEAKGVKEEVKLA
Procedure, shortened: (§1)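 Recombinant HDAC incubated with serial compound dilutions at 30 °C for 1 h. Reaction run 2 h at 30 °C, stopped with developer containing trypsin and TSA. Fluorescence read after 30 min at 360/460 nm. Inhibition relative to control wells; IC50 from variable-slope fit.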

Histone deacetylase 2 [2] = target: T2, Histone deacetylase 2 (Homo sapiens, UniProt Q92769); assay: Inhibition of full length recombinant human C-terminal FLAG/His-tagged HDAC2 expressed in baculovirus expression system using Boc-Lys(acetyl)-AMC as substrate preincubated for 1 hr followed by substrate addition measured after 2 hrs by fluorescence assay; procedure, shortened: as §1
T2 sequence (Q92769 whole entry): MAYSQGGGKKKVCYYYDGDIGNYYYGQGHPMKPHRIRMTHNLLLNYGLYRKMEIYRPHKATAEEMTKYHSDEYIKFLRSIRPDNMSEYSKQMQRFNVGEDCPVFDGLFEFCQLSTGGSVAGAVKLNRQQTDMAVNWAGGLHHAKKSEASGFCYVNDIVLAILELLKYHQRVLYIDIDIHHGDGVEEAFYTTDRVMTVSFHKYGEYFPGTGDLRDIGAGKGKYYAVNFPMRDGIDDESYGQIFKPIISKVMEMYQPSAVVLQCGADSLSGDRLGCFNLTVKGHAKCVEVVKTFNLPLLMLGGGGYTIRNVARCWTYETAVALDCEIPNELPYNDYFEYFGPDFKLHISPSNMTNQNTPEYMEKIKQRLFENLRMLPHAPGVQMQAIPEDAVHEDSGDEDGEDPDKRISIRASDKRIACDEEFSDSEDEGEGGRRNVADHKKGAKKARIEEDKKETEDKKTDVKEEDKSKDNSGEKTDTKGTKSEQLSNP

[3] = target: T3, Histone deacetylase 3/Nuclear receptor corepressor 2 (HDAC3/NCoR2) (Homo sapiens, UniProt O15379); assay: Inhibition of full length recombinant human C-terminal His-tagged HDAC3/N-terminal GST-tagged NCOR2 co-expressed in baculovirus expression system using Boc-Lys(acetyl)-AMC as substrate preincubated for 1 hr followed by substrate addition measured after 2 hrs by fluorescence assay; procedure, shortened: as §1
T3 sequence (O15379 whole entry): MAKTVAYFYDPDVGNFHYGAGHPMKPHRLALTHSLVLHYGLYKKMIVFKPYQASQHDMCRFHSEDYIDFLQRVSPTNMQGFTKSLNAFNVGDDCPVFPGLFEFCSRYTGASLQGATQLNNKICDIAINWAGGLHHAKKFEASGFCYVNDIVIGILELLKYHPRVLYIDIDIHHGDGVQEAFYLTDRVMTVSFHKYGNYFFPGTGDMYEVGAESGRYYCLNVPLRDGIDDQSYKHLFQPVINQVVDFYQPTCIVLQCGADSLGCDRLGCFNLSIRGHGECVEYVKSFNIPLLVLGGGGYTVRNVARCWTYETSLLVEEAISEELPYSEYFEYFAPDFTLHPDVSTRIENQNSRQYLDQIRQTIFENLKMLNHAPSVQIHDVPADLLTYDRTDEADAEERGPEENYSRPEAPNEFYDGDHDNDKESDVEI
T3 sequence (Q9Y618 whole entry, further chain): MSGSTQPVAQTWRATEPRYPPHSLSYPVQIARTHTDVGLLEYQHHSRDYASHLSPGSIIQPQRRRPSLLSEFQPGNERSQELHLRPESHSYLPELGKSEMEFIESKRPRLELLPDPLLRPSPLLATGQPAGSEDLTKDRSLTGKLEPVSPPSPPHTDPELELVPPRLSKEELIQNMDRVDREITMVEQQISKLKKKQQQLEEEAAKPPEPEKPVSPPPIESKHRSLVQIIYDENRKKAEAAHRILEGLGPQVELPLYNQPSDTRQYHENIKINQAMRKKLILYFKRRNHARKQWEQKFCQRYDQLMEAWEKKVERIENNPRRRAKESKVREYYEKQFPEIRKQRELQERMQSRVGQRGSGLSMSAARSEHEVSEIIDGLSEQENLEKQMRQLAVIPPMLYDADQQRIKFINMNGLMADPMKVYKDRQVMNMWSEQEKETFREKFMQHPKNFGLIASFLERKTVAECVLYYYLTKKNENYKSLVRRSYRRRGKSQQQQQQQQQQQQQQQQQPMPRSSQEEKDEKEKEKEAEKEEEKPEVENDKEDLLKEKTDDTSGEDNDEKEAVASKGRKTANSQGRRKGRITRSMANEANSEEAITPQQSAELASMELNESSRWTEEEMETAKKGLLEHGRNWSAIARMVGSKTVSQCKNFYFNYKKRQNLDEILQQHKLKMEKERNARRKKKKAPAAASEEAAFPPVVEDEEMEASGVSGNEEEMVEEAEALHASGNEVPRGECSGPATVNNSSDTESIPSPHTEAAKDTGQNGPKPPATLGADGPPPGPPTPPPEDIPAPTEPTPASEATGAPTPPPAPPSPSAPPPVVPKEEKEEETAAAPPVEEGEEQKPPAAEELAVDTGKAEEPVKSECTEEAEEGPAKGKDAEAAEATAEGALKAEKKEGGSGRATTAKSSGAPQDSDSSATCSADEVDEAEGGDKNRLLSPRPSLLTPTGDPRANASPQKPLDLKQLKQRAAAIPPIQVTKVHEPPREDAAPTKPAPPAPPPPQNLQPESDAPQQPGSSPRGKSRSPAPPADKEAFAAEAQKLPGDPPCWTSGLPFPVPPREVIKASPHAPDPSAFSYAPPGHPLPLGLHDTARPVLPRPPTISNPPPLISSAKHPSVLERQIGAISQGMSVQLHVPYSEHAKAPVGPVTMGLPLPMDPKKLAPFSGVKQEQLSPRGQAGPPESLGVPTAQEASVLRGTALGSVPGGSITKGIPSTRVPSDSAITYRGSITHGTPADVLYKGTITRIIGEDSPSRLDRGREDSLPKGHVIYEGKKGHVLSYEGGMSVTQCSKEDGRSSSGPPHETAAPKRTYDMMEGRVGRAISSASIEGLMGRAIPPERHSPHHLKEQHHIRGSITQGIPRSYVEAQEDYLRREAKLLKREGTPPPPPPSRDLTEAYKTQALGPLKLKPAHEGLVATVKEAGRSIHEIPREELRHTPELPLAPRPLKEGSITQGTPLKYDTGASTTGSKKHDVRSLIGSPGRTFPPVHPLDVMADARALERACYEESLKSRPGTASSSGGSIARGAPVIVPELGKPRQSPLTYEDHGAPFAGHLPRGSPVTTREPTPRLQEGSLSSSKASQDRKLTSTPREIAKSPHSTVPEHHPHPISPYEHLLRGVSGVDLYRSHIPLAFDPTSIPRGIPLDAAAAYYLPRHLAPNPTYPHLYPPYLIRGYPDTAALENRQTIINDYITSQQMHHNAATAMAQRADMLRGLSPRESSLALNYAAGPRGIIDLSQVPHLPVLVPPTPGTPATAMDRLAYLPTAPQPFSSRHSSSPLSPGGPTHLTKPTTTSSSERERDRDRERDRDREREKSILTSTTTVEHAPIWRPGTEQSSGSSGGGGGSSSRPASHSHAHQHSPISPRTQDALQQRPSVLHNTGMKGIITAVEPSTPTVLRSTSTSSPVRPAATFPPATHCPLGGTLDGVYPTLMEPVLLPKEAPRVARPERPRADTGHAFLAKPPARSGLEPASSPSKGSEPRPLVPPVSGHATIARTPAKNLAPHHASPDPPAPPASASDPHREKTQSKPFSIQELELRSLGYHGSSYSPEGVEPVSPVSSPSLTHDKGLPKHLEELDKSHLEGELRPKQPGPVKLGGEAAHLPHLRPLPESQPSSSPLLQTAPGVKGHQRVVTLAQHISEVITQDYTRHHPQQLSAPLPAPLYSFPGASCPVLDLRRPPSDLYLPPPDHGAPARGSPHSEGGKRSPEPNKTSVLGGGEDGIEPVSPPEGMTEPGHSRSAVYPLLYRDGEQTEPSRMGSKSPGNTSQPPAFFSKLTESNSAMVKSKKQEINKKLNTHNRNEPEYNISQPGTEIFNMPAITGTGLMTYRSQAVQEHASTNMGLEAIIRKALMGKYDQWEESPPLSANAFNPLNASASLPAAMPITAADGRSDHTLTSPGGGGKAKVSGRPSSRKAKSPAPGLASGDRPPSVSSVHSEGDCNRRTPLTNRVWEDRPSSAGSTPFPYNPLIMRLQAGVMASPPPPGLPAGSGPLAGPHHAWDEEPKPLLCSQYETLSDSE

[4] = target: T4, Protein deacetylase HDAC6 (Homo sapiens, UniProt Q9UBN7); assay: Inhibition of HDAC6 (unknown origin) using Boc-Lys(acetyl)-AMC as substrate preincubated for 1 hr followed by substrate addition measured after 2 hrs by fluorescence assay; procedure, shortened: as §1
T4 sequence (Q9UBN7 whole entry): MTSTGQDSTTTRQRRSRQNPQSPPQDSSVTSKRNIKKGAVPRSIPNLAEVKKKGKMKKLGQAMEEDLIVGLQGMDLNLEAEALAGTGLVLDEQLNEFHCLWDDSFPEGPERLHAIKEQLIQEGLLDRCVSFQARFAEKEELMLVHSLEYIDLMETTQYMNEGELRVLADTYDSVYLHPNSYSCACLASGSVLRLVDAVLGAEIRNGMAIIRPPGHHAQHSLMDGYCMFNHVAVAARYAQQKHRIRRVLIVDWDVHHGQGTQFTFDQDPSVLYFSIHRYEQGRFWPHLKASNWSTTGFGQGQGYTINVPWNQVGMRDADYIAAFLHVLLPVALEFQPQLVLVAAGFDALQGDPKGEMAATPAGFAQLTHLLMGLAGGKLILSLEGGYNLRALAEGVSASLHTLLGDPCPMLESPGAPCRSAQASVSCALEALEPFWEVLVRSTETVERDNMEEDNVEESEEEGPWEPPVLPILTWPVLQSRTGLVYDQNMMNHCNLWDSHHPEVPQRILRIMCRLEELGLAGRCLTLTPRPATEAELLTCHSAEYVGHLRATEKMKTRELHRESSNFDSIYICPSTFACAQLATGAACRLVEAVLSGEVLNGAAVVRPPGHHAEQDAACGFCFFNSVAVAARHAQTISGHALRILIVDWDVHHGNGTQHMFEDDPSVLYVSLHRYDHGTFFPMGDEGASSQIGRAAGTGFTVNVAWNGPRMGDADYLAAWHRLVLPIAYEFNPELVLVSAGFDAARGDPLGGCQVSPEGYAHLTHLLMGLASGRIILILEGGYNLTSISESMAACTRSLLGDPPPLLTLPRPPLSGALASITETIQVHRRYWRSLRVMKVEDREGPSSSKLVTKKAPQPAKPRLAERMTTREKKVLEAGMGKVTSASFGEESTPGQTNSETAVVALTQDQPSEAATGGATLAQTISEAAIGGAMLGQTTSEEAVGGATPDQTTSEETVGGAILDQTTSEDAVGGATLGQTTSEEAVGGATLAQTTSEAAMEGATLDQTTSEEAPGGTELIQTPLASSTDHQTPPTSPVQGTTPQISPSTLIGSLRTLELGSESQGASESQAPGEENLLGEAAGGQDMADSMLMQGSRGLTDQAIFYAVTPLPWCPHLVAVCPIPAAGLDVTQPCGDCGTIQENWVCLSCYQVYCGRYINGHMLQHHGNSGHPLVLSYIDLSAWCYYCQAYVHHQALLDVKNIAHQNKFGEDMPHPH

MV4-11 [5] = assay: Antiproliferative activity against human MV4-11 cells after 48 hrs by CellTiter-Blue assay; format: functional, cell-based; details: MV4-11, 48 h
Histone deacetylase 2 [6] = target: T2, Histone deacetylase 2; assay: Mixed-type inhibition of full length recombinant human C-terminal FLAG/His-tagged HDAC2 expressed in baculovirus expression system using Boc-Lys(acetyl)-AMC as substrate preincubated for 2 hrs followed by substrate addition measured after 2 hrs by Lineweaver-Burk plot analysis
Procedure, shortened: (§2)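 Recombinant human HDAC2 or HDAC3 incubated 2 h at 30 °C with inhibitor at several concentrations in HDAC buffer. Serially diluted Boc-Lys(acetyl)-AMC added for 2 h, then quenched with 5 mg/mL trypsin and 1 μM TSA. Fluorescence read at 360/460 nm. Vmax and Km from Michaelis–Menten fits, shown as Lineweaver–Burk plots.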

[7] = target: Histone deacetylase 3/Nuclear receptor corepressor 2 (HDAC3/NCoR2) (Homo sapiens) (UniProt O15379+Q9Y618); assay: Mixed-type inhibition of full length recombinant human C-terminal His-tagged HDAC3/N-terminal GST-tagged NCOR2 co-expressed in baculovirus expression system using Boc-Lys(acetyl)-AMC as substrate preincubated for 2 hrs followed by substrate addition measured after 2 hrs by Lineweaver-Burk plot analysis; procedure, shortened: as §2
Histone deacetylase 2 [8] = target: T2, Histone deacetylase 2; assay: Inhibition of full length recombinant human C-terminal FLAG/His-tagged HDAC2 expressed in baculovirus expression system using Boc-Lys(acetyl)-AMC as substrate preincubated for 90 mins followed by substrate addition measured after 2 hrs by fluorescence assay
Procedure, shortened: (§3)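 Recombinant HDAC2 preincubated with serial compound dilutions at 30 °C for 15, 30, 60 or 90 min. Boc-Lys(acetyl)-AMC added and reaction run 2 h at 30 °C, then stopped with trypsin/TSA developer. Fluorescence read at 360/460 nm; IC50 from variable-slope fit of control-normalized inhibition.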

Histone deacetylase 2 [9] = target: T2, Histone deacetylase 2; assay: Inhibition of full length recombinant human C-terminal FLAG/His-tagged HDAC2 expressed in baculovirus expression system using Boc-Lys(acetyl)-AMC as substrate preincubated for 60 mins followed by substrate addition measured after 2 hrs by fluorescence assay; procedure, shortened: as §3
Histone deacetylase 2 [10] = target: T2, Histone deacetylase 2; assay: Inhibition of full length recombinant human C-terminal FLAG/His-tagged HDAC2 expressed in baculovirus expression system using Boc-Lys(acetyl)-AMC as substrate preincubated for 30 mins followed by substrate addition measured after 2 hrs by fluorescence assay; procedure, shortened: as §3
Histone deacetylase 2 [11] = target: T2, Histone deacetylase 2; assay: Inhibition of full length recombinant human C-terminal FLAG/His-tagged HDAC2 expressed in baculovirus expression system using Boc-Lys(acetyl)-AMC as substrate preincubated for 15 mins followed by substrate addition measured after 2 hrs by fluorescence assay; procedure, shortened: as §3
Histone deacetylase 1 [12] = target: T1, Histone deacetylase 1; assay: Inhibition of full length recombinant human C-terminal FLAG/His-tagged HDAC1 expressed in baculovirus expression system using Boc-Lys(acetyl)-AMC as substrate preincubated for 90 mins followed by substrate addition measured after 2 hrs by fluorescence assay
Procedure, shortened: (§4)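 Recombinant HDAC1 was preincubated with serially diluted inhibitor at 30 °C for the stated time. Boc-Lys(acetyl)-AMC was then added and the reaction ran 2 h at 30 °C. It was stopped with a trypsin/trichostatin A developer, and fluorescence was read 30 min later (ex 360/em 460 nm). Inhibition was taken relative to control wells, and IC50 came from a variable-slope log(inhibitor)–normalized response fit.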

Histone deacetylase 1 [13] = target: T1, Histone deacetylase 1; assay: Inhibition of full length recombinant human C-terminal FLAG/His-tagged HDAC1 expressed in baculovirus expression system using Boc-Lys(acetyl)-AMC as substrate preincubated for 60 mins followed by substrate addition measured after 2 hrs by fluorescence assay; procedure, shortened: as §4
Histone deacetylase 1 [14] = target: T1, Histone deacetylase 1; assay: Inhibition of full length recombinant human C-terminal FLAG/His-tagged HDAC1 expressed in baculovirus expression system using Boc-Lys(acetyl)-AMC as substrate preincubated for 15 mins followed by substrate addition measured after 2 hrs by fluorescence assay; procedure, shortened: as §4
[15] = target: T3, Histone deacetylase 3/Nuclear receptor corepressor 2 (HDAC3/NCoR2); assay: Inhibition of full length recombinant human C-terminal His-tagged HDAC3/N-terminal GST-tagged NCOR2 co-expressed in baculovirus expression system using Boc-Lys(acetyl)-AMC as substrate preincubated for 90 mins followed by substrate addition measured after 2 hrs by fluorescence assay
[16] = target: T3, Histone deacetylase 3/Nuclear receptor corepressor 2 (HDAC3/NCoR2); assay: Inhibition of full length recombinant human C-terminal His-tagged HDAC3/N-terminal GST-tagged NCOR2 co-expressed in baculovirus expression system using Boc-Lys(acetyl)-AMC as substrate preincubated for 60 mins followed by substrate addition measured after 2 hrs by fluorescence assay
[17] = target: T3, Histone deacetylase 3/Nuclear receptor corepressor 2 (HDAC3/NCoR2); assay: Inhibition of full length recombinant human C-terminal His-tagged HDAC3/N-terminal GST-tagged NCOR2 co-expressed in baculovirus expression system using Boc-Lys(acetyl)-AMC as substrate preincubated for 30 mins followed by substrate addition measured after 2 hrs by fluorescence assay
[18] = target: T3, Histone deacetylase 3/Nuclear receptor corepressor 2 (HDAC3/NCoR2); assay: Inhibition of full length recombinant human C-terminal His-tagged HDAC3/N-terminal GST-tagged NCOR2 co-expressed in baculovirus expression system using Boc-Lys(acetyl)-AMC as substrate preincubated for 15 mins followed by substrate addition measured after 2 hrs by fluorescence assay
Histone deacetylase 1 [19] = target: T1, Histone deacetylase 1; assay: Inhibition of full length recombinant human C-terminal FLAG/His-tagged HDAC1 expressed in baculovirus expression system using Boc-Lys(acetyl)-AMC as substrate preincubated for 30 mins followed by substrate addition measured after 2 hrs by fluorescence assay
MV4-11 [20] = assay: Downregulation of HDAC6 protein expression in human MV4-11 cells at 5 uM after 24 hrs by Western blot analysis; format: functional, cell-based
Procedure, shortened: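 MV4-11 cells treated 24 h at 0.25, 0.5, 1 and 2 μM, with 5 μM SAHA as reference. RIPA lysates normalized by BCA, run on 4–12% Bis-Tris gels, probed with primary antibodies at 1/1000 overnight at 4 °C. HDAC6 and acetylated histones/tubulin detected; actin as loading control. Representative of n = 2.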

SMILES | pIC50 (Histone deacetylase 1 [1]) | pIC50 (Histone deacetylase 2 [2]) | pIC50 [3] | pIC50 [4] | also measured
CCCNNC(=O)CCCCCCCNC(=O)[C@H](Cc1c[nH]c2ccccc12)NC(=O)c1ccc(OC)cc1 | 7.28 | 6.70 | 7.92 | < 4.00 | –
COc1ccc(C(=O)N[C@@H](Cc2c[nH]c3ccccc23)C(=O)NCc2ccc(C(=O)NNc3ccccc3)cc2)cc1 | < 5.30 | < 5.30 | < 5.30 | < 4.00 | pEC50 (MV4-11 [5]): < 4.70
CCCNNC(=O)CCCCCCNC(=O)[C@H](Cc1c[nH]c2ccccc12)NC(=O)c1ccc(OC)cc1 | 7.04 | 6.72 | 8.28 | < 4.00 | –
CCCNNC(=O)c1ccc(CNC(=O)[C@H](Cc2c[nH]c3ccccc23)NC(=O)c2ccc(OC)cc2)cc1 | 7.20 | 6.54 | – | < 4.00 | inhibition (Histone deacetylase 2 [6]): Active; inhibition [7]: Active; pIC50 (Histone deacetylase 2 [8]): 6.71; pIC50 (Histone deacetylase 2 [9]): 6.59; pIC50 (Histone deacetylase 2 [10]): 6.44; pIC50 (Histone deacetylase 2 [11]): 6.37; pIC50 (Histone deacetylase 1 [12]): 7.48; pIC50 (Histone deacetylase 1 [13]): 7.30; pIC50 (Histone deacetylase 1 [14]): 7.04
COc1ccc(C(=O)N[C@@H](Cc2c[nH]c3ccccc23)C(=O)NCc2ccc(C(=O)NNC3CCCC3)cc2)cc1 | < 5.30 | < 5.30 | < 5.30 | < 4.00 | pEC50 (MV4-11 [5]): < 4.70
CCCCNNC(=O)c1ccc(CNC(=O)[C@H](Cc2c[nH]c3ccccc23)NC(=O)c2ccc(OC)cc2)cc1 | 7.27 | 6.71 | 7.78 | < 4.00 | –
COc1ccc(C(=O)N[C@@H](Cc2c[nH]c3ccccc23)C(=O)NCc2ccc(C(=O)Nc3ccccc3N)cc2)cc1 | – | – | – | < 4.00 | inhibition (Histone deacetylase 2 [6]): Active; inhibition [7]: Active; pIC50 [15]: 6.87; pIC50 [16]: 6.74; pIC50 [17]: 6.36; pIC50 [18]: 6.03; pIC50 (Histone deacetylase 2 [8]): 6.92; pIC50 (Histone deacetylase 2 [9]): 6.77; pIC50 (Histone deacetylase 2 [10]): 6.60; pIC50 (Histone deacetylase 2 [11]): 6.46; pIC50 (Histone deacetylase 1 [12]): 7.46; pIC50 (Histone deacetylase 1 [13]): 7.30; pIC50 (Histone deacetylase 1 [19]): 7.19; pIC50 (Histone deacetylase 1 [14]): 7.00
CCCNNC(=O)/C=C/c1ccc(OC[C@H](Cc2c[nH]c3ccccc23)NC(=O)c2ccc(OC)cc2)cc1 | 7.54 | 6.55 | 8.55 | < 4.00 | pEC50 (MV4-11 [5]): 6.61
CCNNC(=O)c1ccc(CNC(=O)[C@H](Cc2c[nH]c3ccccc23)NC(=O)c2ccc(OC)cc2)cc1 | 7.02 | 7.05 | 7.46 | 6.41 | –
O=C(CCCCCCC(=O)Nc1ccccc1)NO | – | – | – | – | Activity (MV4-11 [20]): Active
CCCNNC(=O)CCCCCNC(=O)[C@H](Cc1c[nH]c2ccccc12)NC(=O)c1ccc(OC)cc1 | 7.10 | 6.68 | 7.91 | < 4.00 | –
CCCCCNNC(=O)c1ccc(CNC(=O)[C@H](Cc2c[nH]c3ccccc23)NC(=O)c2ccc(OC)cc2)cc1 | 7.53 | 6.48 | 7.96 | < 4.00 | –
